The results in this text go back to ChEMBL document CHEMBL3414459, “Phenolic thio- and selenosemicarbazones as multi-target drugs” (Eur J Med Chem, 2015).

Activity calls are given as the source filed them. The calls are words filed in the database; no cut-off is given here.

Series [1] can be described thus: Antioxidant activity assessed as DPPH free radical scavenging activity incubated for 30 mins. Type of series: physicochemical. An outline of the steps: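 DPPH in HPLC-grade solvent mixed with compound in DMSO at 7 concentrations, or with DMSO alone as control. Kept in the dark at rt for 30 min, then A515 read against a blank. % DPPH remaining = A_sample/A_control × 100, plotted against concentration; EC50 taken from the straight line. Triplicate.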
Background: The DPPH test is a chemical assay of radical scavenging.

The nature of series [2]: Antioxidant activity assessed as H2O2 scavenging activity at 100 uM incubated for 20 mins by phenol red based assay. Type of series: physicochemical. An outline of the steps:
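Compound at 100 µM final, or DMSO control, in 0.1 M phosphate buffer pH 7.4 with H2O2 and 0.1 M NaCl, incubated in the dark at 37 °C for 20 min. Phenol red (0.2 mg/mL) and horseradish peroxidase (0.1 mg/mL) added, 15 min at 37 °C. NaOH added, 10 min at rt, A610 read. % reduction = (A_control − A_sample)/A_control × 100.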

The nature of series [3]: Antioxidant activity assessed as inhibition of the lipid peroxidation at 0.74 mM incubated for 24 hrs by ferric thiocyanate method. Type of series: physicochemical. Conditions: 740 µM. The method in brief:
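Ferric thiocyanate method at 0.74 mM. 10.0 mM DMSO stock combined with methanolic linoleic acid in 0.2 M phosphate buffer pH 7.0. AAPH added, then 24 h at 50 °C in the dark; DMSO served as control. An aliquot was diluted in H2O–DMSO with NH4SCN and FeCl2 in HCl. After 3 min at rt, A546 read. % inhibition relative to control.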

The nature of series [4]: Pro-oxidant activity assessed as hydroxyl radical generation through deoxyribose degradation by measuring change in absorbance at 0.83 mM by TBARS based spectrophotometry. Type of series: ADME. To be noted: 830 µM. An outline of the steps: (§1)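 Modified Halliwell deoxyribose assay with the compound at the stated concentration in 0.1 M phosphate buffer pH 7.4, with 2-deoxyribose, H2O2, and FeCl3 premixed with EDTA. Heated 1 h at 37 °C, then TBA in NaOH and trichloroacetic acid added and heated 15 min at 100 °C. Cooled, A532 read; DMSO as control. Repeated without deoxyribose to account for TBARS interference.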

The nature of series [5]: Inhibition of baker's yeast alpha-glucosidase using p-nitrophenyl-alpha-D-glucopyranoside substrate assessed as reduction in p-nitrophenolate formation at 500 uM. Conditions: Saccharomyces bayanus. The method in brief: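 α-Glucosidase in 0.1 M phosphate buffer pH 6.8 with p-nitrophenyl-α-D-glucopyranoside at K_M (250 µM; K_M 0.25 mM). Inhibitor at 500 µM final or DMSO, DMSO 5% v/v.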

Series [6] in a line: Inhibition of baker's yeast alpha-glucosidase using p-nitrophenyl-alpha-D-glucopyranoside substrate assessed as inhibition constant for enzyme-substrate-compound binding by measuring reduction in p-nitrophenolate formation. The method in brief: (§2)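 Same α-glucosidase conditions: pH 6.8 phosphate buffer, 25 °C, A400 for p-nitrophenolate, 5% DMSO. Done for inhibitors exceeding 50% inhibition at 500 µM. Rates measured at 5 substrate concentrations from 0.25 to 4.0 K_m, each at a fixed inhibitor concentration, using 2–3 inhibitor concentrations. Lineweaver–Burk double reciprocal plots gave the inhibition mode and constants K_ia (E) and K_ib (ES).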

Series [7] has as its system Saccharomyces bayanus. The series can be described thus: Un-competitive inhibition of baker's yeast alpha-glucosidase using p-nitrophenyl-alpha-D-glucopyranoside substrate assessed as reduction in p-nitrophenolate formation by Lineweaver-Burk plot. The method in brief:
as §2

A further series deals with A549. Description: Antiproliferative activity against human A549 cells after 48 hrs by sulforhodamine B assay. To be noted: A549, 48 h. Type of series: functional. An outline of the steps:
(§3)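 Exponentially growing cells trypsinized into penicillin/streptomycin medium, >97% viable by trypan blue. Seeded per well: 10,000 (A549, HBL-100, HeLa, SW1573), 15,000 (T-47D), 20,000 (WiDr). Treatment began day 1, DMSO stocks 40 mM, 0.25% DMSO as control, triplicate, 48 h. Cells fixed with cold TCA 60 min at 4 °C, SRB stained, OD492 read, medium background subtracted.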
Background: Sulforhodamine B stains cellular protein and so reports cell mass.

Series [8] is described as follows: Antiproliferative activity against human HBL100 cells after 48 hrs by sulforhodamine B assay. Type of series: functional. To be noted: HBL-100, 48 h. An outline of the steps:
as §3

The test system of the next series is SW1573. The series can be described thus: Antiproliferative activity against human SW1573 cells after 48 hrs by sulforhodamine B assay. Conditions: SW1573, 48 h. Type of series: functional. An outline of the steps: as §3
The test system of series [9] is HeLa. The series can be described thus: Antiproliferative activity against human HeLa cells after 48 hrs by sulforhodamine B assay. Type of series: functional. The method in brief: as §3
The subject of series [10] is T47D. Description: Antiproliferative activity against human T47D cells after 48 hrs by sulforhodamine B assay. The series is classed as functional. The method in brief:
as §3

For series [11], the system named is WiDr. Description: Antiproliferative activity against human WiDr cells after 48 hrs by sulforhodamine B assay. Type of series: functional. The method in brief: as §3
A short description of series [12]: Inhibition of baker's yeast alpha-glucosidase using p-nitrophenyl-alpha-D-glucopyranoside substrate assessed as inhibition constant for enzyme-compound binding by measuring reduction in p-nitrophenolate formation. The arrangement: species or system Saccharomyces cerevisiae. An outline of the steps: as §2
The subject of series [13] is Saccharomyces bayanus. The series can be described thus: Non-competitive inhibition of baker's yeast alpha-glucosidase using p-nitrophenyl-alpha-D-glucopyranoside substrate assessed as reduction in p-nitrophenolate formation by Lineweaver-Burk plot. The method in brief:
as §2

Series [14] has as its system Saccharomyces bayanus. Description: Potency index, ratio of Ki for acarbose to Ki for compound against baker's yeast alpha-glucosidase using p-nitrophenyl-alpha-D-glucopyranoside substrate assessed as reduction in p-nitrophenolate formation.
Series [15] is described as follows: Inhibition of baker's yeast alpha-glucosidase using p-nitrophenyl-alpha-D-glucopyranoside substrate assessed as reduction in p-nitrophenolate formation. The method in brief: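 Run in 0.1 M phosphate buffer, pH 6.8, with 5% (v/v) DMSO. […] Enzyme started the reaction at 25 °C, and p-nitrophenolate was followed at 400 nm. Percent inhibition came from rates with and without inhibitor. Where inhibition exceeded 50%, Ki and mode were derived by Lineweaver–Burk, using substrate 0.25–4.0 Km and 2–3 fixed inhibitor concentrations.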

A short description of series [16]: Pro-oxidant activity assessed as hydroxyl radical generation through deoxyribose degradation by measuring change in absorbance at 0.42 mM by TBARS based spectrophotometry. Type of series: ADME. To be noted: 420 µM. The method in brief: as §1
The nature of series [17]: Pro-oxidant activity assessed as hydroxyl radical generation through deoxyribose degradation by measuring change in absorbance at 0.17 mM by TBARS based spectrophotometry. Type of series: ADME. Conditions: 170 µM. An outline of the steps:
as §1

Series [18] is described as follows: Pro-oxidant activity assessed as hydroxyl radical generation through deoxyribose degradation by measuring change in absorbance at 0.083 mM by TBARS based spectrophotometry. Type of series: ADME. To be noted: 83 µM. An outline of the steps: as §1
Series [19] in a line: Mixed inhibition of baker's yeast alpha-glucosidase using p-nitrophenyl-alpha-D-glucopyranoside substrate assessed as reduction in p-nitrophenolate formation by Lineweaver-Burk plot. To be noted: Saccharomyces bayanus. An outline of the steps: as §2
For series [20], the system named is HeLa. The series can be described thus: Potency index, ratio of GI50 for 5-fluorouracil to GI50 for compound against human HeLa cells after 48 hrs by sulforhodamine B assay. The series is classed as functional.
Series [21] has as its system T47D. Description: Potency index, ratio of GI50 for 5-fluorouracil to GI50 for compound against human T47D cells after 48 hrs by sulforhodamine B assay. The series is classed as functional.
Series [22] deals with WiDr. Description: Potency index, ratio of GI50 for 5-fluorouracil to GI50 for compound against human WiDr cells after 48 hrs by sulforhodamine B assay. The series is classed as functional.
For series [23], the system named is T47D. Description: Potency index, ratio of GI50 for cisplatin to GI50 for compound against human T47D cells after 48 hrs by sulforhodamine B assay. The series is classed as functional.
The test system of series [24] is WiDr. The series can be described thus: Potency index, ratio of GI50 for cisplatin to GI50 for compound against human WiDr cells after 48 hrs by sulforhodamine B assay. The series is classed as functional.

The term EC50 denotes the concentration that produces a half-maximal response. One may read the inhibition as the change of the read-out against control, counted positive when it falls. A word on the Ki: it is a measure of affinity in units of concentration, obtained from inhibition or displacement. The term GI50 denotes the concentration giving 50% growth inhibition. A low value points to more potent growth inhibition. `Oc1ccc(/C=N/NC(=S)Nc2ccccc2)cc1`: the EC50 in series [1] was determined as 90.1 µM. The “inhibition (INH)” value is recorded as 79.5% in [2] and 5.5% in [3]. For the same compound, the Activity in [4] was 0.094. Besides, the inhibition in series [5] came out at 52%. Also, the inhibition constant Ki in series [6] turned out to be 213 µM. Besides, the inhibition entry in the series on Saccharomyces bayanus [7] was “Active”. In addition, the GI50 with A549 stood at 34 µM; in [8], 43 µM; with SW1573, 35 µM; in the series on HeLa [9], 42 µM; in the series with T47D [10], 88 µM; in the series with WiDr [11] it was 61 µM.
On to `Oc1cc(O)c(/C=N/NC(=S)Nc2ccccc2)cc1O`, for which the half-maximal effective concentration (EC50) in series [1] was 13.9 µM. Also, the “inhibition (INH)” value in [2] is “Not Active”; in [3] it was 56.8%. Besides, in series [4], the Activity came to 0.067. In series [5], the inhibition was 100%. Further, in series [12], the Ki was determined as 9.6 µM. Moreover, the inhibition entry in the series with Saccharomyces bayanus [13] was “Active”. For the same compound, the Ratio Ki in the series on Saccharomyces bayanus [14] was found to be 8. Moreover, the concentration for 50% growth inhibition (GI50) in the series on A549 was 1.2 µM; in series [8] it was 29 µM; in the series on SW1573, 30 µM; in the series on HeLa [9], 19 µM; with T47D [10], 10 µM; with WiDr [11], 30 µM.
Turning to `C[C@H]1O[C@H](O[C@H]2[C@H](O)[C@@H](O)[C@@H](O[C@H]3[C@H](O)[C@@H](O)C(O)O[C@@H]3CO)O[C@@H]2CO)[C@H](O)[C@@H](O)[C@@H]1N[C@H]1C=C(CO)[C@@H](O)[C@H](O)[C@H]1O` (some centres not stated) [ACARBOSE], the inhibition constant Ki in [15] turned out to be 77.9 µM.
Regarding `Oc1ccc(/C=N/NC(=[Se])Nc2cccc3ccccc23)cc1O`, the half-maximal effective concentration (EC50) in [1] came to 18.2 µM. Also, the figures for the “inhibition (INH)” value in series [2] and in [3] were 46.3% and 72%, respectively. The Activity in series [4] was 0.079; in series [16] it was 0.041; in series [17] it was 0.037; in series [18] it was 0.097. The inhibition in series [5] was determined as 95%. Besides, the values for the Ki in series [12] and in series [6] were 57.8 µM and 69.8 µM, respectively. The inhibition entry in series [19] is “Active”. The GI50 amounted to 1.1 µM in the series on A549; 2.6 µM in series [8]; 3.2 µM in the series with SW1573; 2.2 µM in the series with HeLa [9]; 2.5 µM with T47D [10]; 2.8 µM in the series on WiDr [11].
In the case of `Oc1ccc(/C=N/NC(=[Se])Nc2cccc3ccccc23)cc1`, the half-maximal effective concentration (EC50) in series [1] was 21.7 µM. Besides, the “inhibition (INH)” value in series [2] is on record as 53.1%; in [3], 23.3%. Moreover, the inhibition in [5] was determined as 100%. In addition, the Ki in series [6] turned out to be 59 µM. Moreover, the inhibition entry in the series with Saccharomyces bayanus [7] was “Active”. Moreover, the GI50 turned out to be 1.3 µM with A549; 2.1 µM in [8]; 2.3 µM with SW1573; 2.2 µM with HeLa [9]; 2.5 µM in the series on T47D [10]; 2.3 µM with WiDr [11]. In addition, the RatioGI50 in the series on HeLa [20] is recorded as 6.5; in the series on T47D [21], 19; in the series on WiDr [22] it was 21; with T47D [23], 6; in the series on WiDr [24] it was 11.
